Experimental data reported in ChEMBL document CHEMBL1671714, “High-level azithromycin resistance occurs in Neisseria gonorrhoeae as a result of a single point mutation in the 23S rRNA genes” (2010).
Converted amounts (≈) assume the structure as drawn. The source made the active and inactive calls. The calls are words filed in the database; no cut-off is given here.

Key:
Neisseria gonorrhoeae [1] = assay: Antimicrobial activity against Neisseria gonorrhoeae isolate 352521 NG-MAST sequence type 1443 harboring A2059G mutation in 23S rRNA V domain allele 1, allele 2, allele 3 and allele 4 selected after 0.5 to 8 mg/L of erythromycin by Etest; format: functional
Procedure, shortened: (§1)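 Single-colony expansions of the parent isolate (~1 × 10^8 CFU by viable count) were spread on GC agar with 1% IsoVitaleX containing erythromycin in 2-fold steps from 0.5 to 8.0 mg/liter, and incubated 24 h at 36°C under 5% CO2. Growth on the highest-concentration plate was subcultured, confirmed as gonococcus (Gram stain, oxidase, Phadebact GC), and azithromycin and erythromycin MICs were read by Etest. Passages were run in duplicate.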

Neisseria gonorrhoeae [2] = assay: Antimicrobial activity against Neisseria gonorrhoeae harboring A2059G mutation in 23S rRNA V domain allele 1, allele 3 and allele 4 by Etest; format: functional
Procedure, shortened: (§2)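 Isolates were revived from −80°C cryopreservative stocks by 18 to 20 h of growth on GC agar base with 1% IsoVitaleX at 36°C under 5% CO2, then subcultured. Erythromycin and azithromycin MICs were read by Etest.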

Neisseria gonorrhoeae [3] = assay: Antimicrobial activity against Neisseria gonorrhoeae harboring A2059G mutation in 23S rRNA domain V allele 2 by Etest; format: functional; procedure, shortened: as §2
Neisseria gonorrhoeae [4] = assay: Antimicrobial activity against Neisseria gonorrhoeae harboring A2059G mutation in 23S rRNA V domain allele 1, allele 2, allele 3 and allele 4 by Etest; format: functional; procedure, shortened: as §2
Neisseria gonorrhoeae [5] = assay: microbe, parasite or virus in culture; conditions: isolate 352521
Neisseria gonorrhoeae [6] = assay: Antimicrobial activity against Neisseria gonorrhoeae isolate 252611 NG-MAST sequence type 470 harboring A2059G mutation in 23S rRNA V domain allele 2 by Etest; format: functional; procedure, shortened: as §2
Neisseria gonorrhoeae [7] = assay: Antimicrobial activity against Neisseria gonorrhoeae C2611T mutation in 23S rRNA domain V allele 3 by Etest; format: functional; procedure, shortened: as §2
Neisseria gonorrhoeae [8] = assay: Antimicrobial activity against Neisseria gonorrhoeae harboring A2059G mutation in 23S rRNA V domain allele 1, allele 2 and allele 4 by Etest; format: functional; procedure, shortened: as §2
Neisseria gonorrhoeae [9] = assay: Antimicrobial activity against Neisseria gonorrhoeae harboring A2059G mutation in 23S rRNA domain V allele 4 by Etest; format: functional; procedure, shortened: as §2
Neisseria gonorrhoeae [10] = assay: microbe, parasite or virus in culture
Neisseria gonorrhoeae [11] = assay: microbe, parasite or virus in culture; conditions: isolate 136
Neisseria gonorrhoeae [12] = assay: Antimicrobial activity against Neisseria gonorrhoeae isolate 254921 NG-MAST sequence type 649 selected after 2 to 8 mg/L of compound by Etest; format: functional
Neisseria gonorrhoeae [13] = assay: Antimicrobial activity against Neisseria gonorrhoeae isolate 254921 NG-MAST sequence type 649 by Etest; format: functional; procedure, shortened: as §2
Neisseria gonorrhoeae [14] = assay: Antimicrobial activity against Neisseria gonorrhoeae isolate 252611 NG-MAST sequence type 470 harboring A2059G mutation in 23S rRNA V domain allele 1, allele 2, allele 3 and allele 4 selected after 0.5 to 8 mg/L of erythromycin by Etest; format: functional; procedure, shortened: as §1
Neisseria gonorrhoeae [15] = assay: microbe, parasite or virus in culture; remark: listed apart in the source
Neisseria gonorrhoeae [16] = assay: Antimicrobial activity against Neisseria gonorrhoeae isolate 136 NG-MAST sequence type 1704 harboring A2059G mutation in 23S rRNA V domain allele 1, allele 2, allele 3 and allele 4 selected after 0.5 to 8 mg/L of erythromycin by Etest; format: functional; procedure, shortened: as §1
Neisseria gonorrhoeae [17] = assay: Antimicrobial activity against Neisseria gonorrhoeae expressing wild type 23S rRNA by Etest; format: functional; procedure, shortened: as §2
Neisseria gonorrhoeae [18] = assay: Antimicrobial activity against Neisseria gonorrhoeae isolate 254921 NG-MAST sequence type 649 selected after 4 mg/L of erythromycin by Etest; format: functional, organism-based

Row | Compound | MIC (Neisseria gonorrhoeae [1]) | MIC (Neisseria gonorrhoeae [2]) | MIC (Neisseria gonorrhoeae [3]) | MIC (Neisseria gonorrhoeae [4]) | MIC (Neisseria gonorrhoeae [5]) | MIC (Neisseria gonorrhoeae [6]) | MIC (Neisseria gonorrhoeae [7]) | MIC (Neisseria gonorrhoeae [8]) | MIC (Neisseria gonorrhoeae [9]) | MIC (Neisseria gonorrhoeae [10]) | MIC (Neisseria gonorrhoeae [11]) | MIC (Neisseria gonorrhoeae [12]) | MIC (Neisseria gonorrhoeae [13]) | MIC (Neisseria gonorrhoeae [14]) | MIC (Neisseria gonorrhoeae [15]) | MIC (Neisseria gonorrhoeae [16]) | MIC (Neisseria gonorrhoeae [17]) | Activity (Neisseria gonorrhoeae [18])
1 | CC[C@H]1OC(=O)[C@H](C)[C@@H](O[C@H]2C[C@@](C)(OC)[C@@H](O)[C@H](C)O2)[C@H](C)[C@@H](O[C@@H]2O[C@H](C)C[C@H](N(C)C)[C@H]2O)[C@](C)(O)C[C@@H](C)CN(C)[C@H](C)[C@@H](O)[C@]1(C)O [AZITHROMYCIN] | > 256 µg/mL | ≥ 256 µg/mL | 0.06 µg/mL (≈ 0.0801 µM) | ≥ 256 µg/mL | 0.25 µg/mL (≈ 0.334 µM) | 0.38 µg/mL (≈ 0.507 µM) | 0.06 µg/mL (≈ 0.0801 µM) | ≥ 256 µg/mL | 0.06 µg/mL (≈ 0.0801 µM) | 2 µg/mL (≈ 2.67 µM) | 0.25 µg/mL (≈ 0.334 µM) | 1.5 µg/mL (≈ 2 µM) | 0.25 µg/mL (≈ 0.334 µM) | > 256 µg/mL | 2 µg/mL (≈ 2.67 µM) | > 256 µg/mL | 0.06 µg/mL (≈ 0.0801 µM) | –
2 | CC[C@H]1OC(=O)[C@H](C)[C@@H](O[C@H]2C[C@@](C)(OC)[C@@H](O)[C@H](C)O2)[C@H](C)[C@@H](O[C@@H]2O[C@H](C)C[C@H](N(C)C)[C@H]2O)[C@](C)(O)C[C@@H](C)C(=O)[C@H](C)[C@@H](O)[C@]1(C)O [ERYTHROMYCIN] | – | – | – | – | – | – | – | – | – | – | – | 4 µg/mL (≈ 5.45 µM) | 3 µg/mL (≈ 4.09 µM) | – | – | – | – | Active
